Results from different studies.
Protocols differ between the studies behind these lines.
Target: MAP kinase-interacting serine/threonine-protein kinase 1 (MKNK1, Homo sapiens, UniProt Q9BUB5)

COc1ncccc1-c1cnn2ccc(N3CCN(C(=O)OC(C)C)CC3)nc12 — remaining binding (binding, competition with immobilised ligand; 1 µM): 100%
N#CC1(c2ccccn2)CCN(Cc2cc(C(=O)O)c(=O)n3ccccc23)CC1 — remaining binding (cell-free assay, competition with immobilised ligand; 1 µM): 85%
O=c1[nH]c2ccccc2n1C1CCN(Cc2ccc(-c3[nH]c4cc5ncnc5cc4nc3-c3ccccc3)cc2)CC1 — remaining signal (cell-free assay; 0.5 µM): 104%
Cn1cncc1[C@](O)(COc1ccc(C#N)cc1-c1ccc(OC(F)(F)F)cc1)c1ccc(C#N)cc1 — remaining binding (cell-free assay, competition with immobilised ligand; 1 µM): 68%
Nc1ncc(-c2nc(N3CCOCC3)nc(N3CCOCC3)n2)c(C(F)F)n1 — remaining binding (binding, competition with immobilised ligand; 10 µM): 45%
COc1cc(Nc2ncc(F)c(Nc3ccc4c(n3)NC(=O)C(C)(C)O4)n2)cc(OC)c1OC — inhibition (binding, competition with immobilised ligand; 10 µM): 9%
Cc1nn(C)cc1-c1nc2c(N3CCN(Cc4ccc(Cl)cc4)CC3)c(Cl)cnc2[nH]1 — remaining binding (binding, competition with immobilised ligand; 1 µM): 100%
CC(C)(C)c1cc(C=C(C#N)C#N)cc(Br)c1O — remaining activity (enzyme activity, inhibitor; 0.5 µM): 95.9%
